TRPC4 block – blocks the mouse TRPC4 cation channel | Q9QUQ5 | HEK293 TRPC4beta/mu-opioid, DAMGO-evoked Fluo4 calcium flux; active compounds read low | B-score at 10 µM | hit rate 0.39% among 300,000;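 active means B-score over 3 SD under the library average, no early fluorescence shift, positive overall ratio signal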
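Test system – stable TRPC4beta/mu-opioid receptor HEK293 cells · Probe or stimulus – DAMGO, a submaximal dose followed by a maximal one · Dosing – one concentration per compound · Signal – Fluo4 calcium fluorescence by kinetic imaging, 5 s 1 Hz baseline · Evaluation – per-well B score of integrated baseline-normalized Fluo4 ratio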
TRPC6 act – mouse TRPC6 channel activation. AID 2550. hit rate 0.13% among 310,000. B-score at 10 µM. HEK293-TRPC6 membrane potential dye fluorescence; active compounds read high;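 active means B-score of the integrated fluorescence ratio above library mean plus 3 SD, and starting fluorescence ratio within library mean plus 5 SD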;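 further: higher score means more depolarization so channel activation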
TRPC4 PAM – TRPC4 (mouse) allosteric potentiation | B-score at 10 µM | HEK293 TRPC4beta/mu-opioid, DAMGO EC20, Fluo-4 Ca2+ flux; active compounds read high | AID 2227 | Q9QUQ5 | hit rate 0.42% among 310,000;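 active means B-score of calcium response area above 5 SD of library B-scores, with initial fluorescence ratio within 5 SD of library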;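 further: B-score of integrated fluorescence ratio over time as area under calcium response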
Kir21 inh – Kir2.1 (mouse) channel inhibition. P35561. HEK293-Kir2.1, FluxOR thallium flux fluorescence; active compounds read low. B-score at 10 µM. hit rate 0.85% among 310,000. AID 1672;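 active means fluorescence ratio B-score at or below minus 3 SD of library scores, with starting-brightness B-score within 2 SD, cut at about -4.2 in these data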;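 further: channel flux triggered by added potassium and thallium sulfate stimulus; B-score of peak minus minimum fluorescence over baseline after thallium stimulus; more negative B-score means stronger Kir2.1 block with less thallium influx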
Target sequence (P35561 whole entry, looked up): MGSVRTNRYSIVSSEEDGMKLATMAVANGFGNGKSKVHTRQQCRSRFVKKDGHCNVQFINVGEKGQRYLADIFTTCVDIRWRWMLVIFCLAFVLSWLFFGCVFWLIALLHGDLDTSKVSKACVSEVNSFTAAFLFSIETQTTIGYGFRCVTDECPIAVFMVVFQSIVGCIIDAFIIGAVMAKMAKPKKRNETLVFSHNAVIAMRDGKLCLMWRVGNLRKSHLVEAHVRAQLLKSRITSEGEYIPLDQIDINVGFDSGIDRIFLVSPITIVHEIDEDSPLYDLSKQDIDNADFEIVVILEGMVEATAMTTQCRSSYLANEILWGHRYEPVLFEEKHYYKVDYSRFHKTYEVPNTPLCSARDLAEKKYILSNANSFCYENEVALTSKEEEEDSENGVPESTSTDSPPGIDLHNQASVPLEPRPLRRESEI
TRPC6 inh – mouse TRPC6 channel inhibition; Q61143; hit rate 1.1% among 310,000; HEK293-TRPC6, membrane potential dye, ACh-evoked depolarization; active compounds read low; B-score at 10 µM;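 active means B-score under library mean minus 3 SD, initial fluorescence not abnormally high, positive integrated signal ratio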;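 further: B-score derived from integrated fluorescence ratio over the kinetic read; more negative B-score means stronger inhibition of depolarization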
TRPC4 act – activators of mouse TRPC4 channel; B-score at 10 µM; hit rate 0.49% among 310,000; HEK293 TRPC4beta/mu-opioid, Fluo4 calcium fluorescence; active compounds read high; Q9QUQ5;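 active means B-score above 5 SD of library B-scores, and initial fluorescence ratio not above library mean plus 5 SD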;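 further: positive B-score marks a calcium rise read as TRPC4 activation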
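system = HEK293 cells stably co-expressing mouse TRPC4beta and mu-opioid receptor | schedule = Fluo4 dye loading 45 min at room temperature, 110 s recording | measure = B-scored integrated calcium fluorescence ratio | signal = Fluo4 calcium-sensitive dye fluorescence, kinetic, 1 Hz baseline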
Active calls of the source: *; i = inactive; . = no result given. Shown are actives, neighbours in structure and some others; about 2.9% of the full set was active somewhere.

SMILES	TRPC4 block	TRPC6 act	TRPC4 PAM	Kir21 inh	TRPC6 inh	TRPC4 act
N=c1c2c(-c3ccccc3)c(-c3ccccc3)n(Cc3ccco3)c2ncn1Cc1ccccc1	i	i	i	-5.9*	i	i
CC(=O)OCc1c(C(F)(F)F)nn(C)c1Oc1ccccc1	i	i	i	-1	i	i
COc1ccc(S(=O)(=O)N2CCCCCC2)cc1C(=O)N(C)Cc1ccc(Cl)cc1Cl	i	i	26*	-0.58	i	i
CN(C)c1ccc(NC(=O)CSc2nnc(-c3ccco3)c(-c3ccco3)n2)cc1	i	i	i	-0.12	-5*	i
CC(C)Oc1ccc(C2C(C(=O)c3ccco3)=C(O)C(=O)N2Cc2cccnc2)cc1 (configuration not stated)	i	i	i	1.4	i	i
COC(=O)/C=C1\SC(=NC(=O)c2ccc(C)cc2)NC1=O	i	i	i	0.17	i	i
CC(C)C(NC(=O)OCc1ccccc1)C(=O)NCc1ccc(C(=O)O)cc1 (configuration not stated)	i	i	i	0.04	i	i
CCOC(=O)C(=CNc1ccc(S(N)(=O)=O)cc1)C(=O)OCC	i	i	i	0.98	i	i
COc1ccc(CNCc2ccc(C)cc2)c(OC)c1	i	i	i	-0.17	i	i
O=C(c1ccc2c(c1)OCO2)N1CCC2(CC1)Oc1ccc(Cl)cc1C(=O)C21CC(c2cccnc2)=NO1 (configuration not stated)	.	i	i	2.4	i	i
Cc1ccc(-n2cccc2C(=S)N=P(N(C)C)(N(C)C)N(C)C)cc1	i	i	i	-12*	i	i
O=C(Cn1cnc2c(nnn2Cc2ccc(F)cc2)c1=O)N1CCCc2ccccc21	i	i	i	-0.2	i	i
O=C(O)c1cn(-c2ccccc2)nc1-c1cccnc1	i	i	i	-0.63	i	i
O=C(CCN1CCN(S(=O)(=O)c2ccc(Cl)cc2)CC1)Nc1ccccc1F	i	i	i	0.04	i	i
CC1CCN(C(=S)c2ccccc2O)CC1	i	i	i	-2.8	i	i
COc1ccccc1CNS(=O)(=O)c1ccc(Br)s1	i	i	i	-5*	i	i
Cc1cccc(N2C(=O)c3cccc4c(N(C)CCO)ccc(c34)C2=O)c1	i	i	i	-5	i	i
CCCn1c(Cc2ccccc2)n[nH]c1=S	i	i	i	3.2	i	i
COc1cc(CNCCO)cc(Br)c1OCc1ccccc1Cl	i	i	i	-13*	i	i
CC(C)Nc1nc2nonc2nc1Nc1ccccc1	i	i	i	1.8	i	i
CN(c1cccnc1)c1ncnc2[nH]ncc12	i	i	i	-0.25	i	i
COc1cc(C2Nc3ccccc3C(=O)N2c2ccc(Cl)cc2)c(Cl)cc1OCC(=O)O (configuration not stated)	i	i	i	-0.43	i	i
CNS(=O)(=O)c1cccc2cccnc12	i	i	i	1.1	i	i
O=C(Nc1ccccc1)C1=C[C@H](c2ccc3c(c2)OCO3)C[C@H](OCc2ccc(CO)cc2)O1	i	i	10*	0.82	i	i
C/C(=N\N=C(N)N)c1ccc(Cl)c(Cl)c1	i	i	i	-5.3*	i	i
SMILES	TRPC4 block	TRPC6 act	TRPC4 PAM	Kir21 inh	TRPC6 inh	TRPC4 act
c1ccc(CSc2nnc(-c3cccs3)n2Cc2ccco2)cc1	i	i	i	-7.7*	i	i
COc1ccc(OC)c(S(=O)(=O)Nc2ccc3c(c2)N(C(C)=O)CCC3)c1	i	i	14*	-0.12	i	i
COc1cc(OC)cc(C(=O)NCC(=O)N2CCN(c3ccc(O)cc3)CC2)c1	i	i	i	-0.09	i	i
c1ccc(N2CCN(c3nc(-c4ccccn4)nc4ccccc34)CC2)cc1	i	i	i	0.61	-5.6*	i
CN(C)C(CNC(=O)c1ccc2ccccc2n1)c1ccccc1 (configuration not stated)	i	i	i	-1.1	i	100*
Clc1ccc(CN2C3=NCCN3c3ccccc32)cc1	-6*	i	i	-0.02	i	i
CC(C)(C)c1cc(O)c(C(C)(C)C)cc1O	i	i	i	0.79	i	94*
O=C(Cn1cccc1C(=O)c1ccccc1)NCCC1=CCCCC1	i	i	i	-6.8*	i	i
COc1ccc(CNCC(O)(c2ccccc2)c2ccc(F)cc2)cc1 (configuration not stated)	i	i	i	-7*	i	i
Cn1c(-c2ccc(F)cc2)cnc1NCc1ccc(F)cc1F	-6*	i	i	-1.2	i	i
COc1ccc(-n2cc(-c3ccc(Br)cc3)[nH]c2=S)cc1	i	i	i	2.3	i	i
COc1ccc(-c2[nH]ncc2CNC(C)c2ccccc2Cl)cc1F (configuration not stated)	i	i	i	-7.3*	i	i
CCC(C(=O)Nc1cc(F)ccc1F)n1nc(C)c2c(C)n(-c3ccc(C)cc3)nc2c1=O (configuration not stated)	i	i	i	0.02	i	i
CCOC(=O)c1ccc(NC(=O)COc2ccccc2OC)cc1	i	i	i	-1	i	i
Cc1ccc(S(=O)(=O)O/N=C2\CCCc3ccccc32)cc1	i	i	i	0.4	i	i
O=C(Nc1ncn[nH]1)c1ccc(Cl)cc1Cl	i	i	i	0.56	i	i
O=C(COC(=O)Cc1c[nH]c2ccccc12)NC1CCCCC1	i	i	i	-7*	i	i
CN(CCNS(=O)(=O)c1ccc2c(c1)oc(=O)n2C)Cc1ccccc1	i	i	19*	-0.11	i	i
CCOC(=O)C1=C(Cc2ccc(C)cc2)C(=O)c2ccccc2C1=O	i	13*	i	-0.29	i	i
CNC(=S)NN(c1ccccc1)c1ccccc1	i	i	i	-0.46	i	i
O=S(=O)(c1ccc(Cl)cc1)N1CCN2CCCC2C1 (configuration not stated)	i	i	34*	1.9	i	98*
